# How the values were obtained:
# [1] = target: D(4) dopamine receptor (Homo sapiens) (UniProt P21917); test: Inhibition of dopamine D4 receptor (unknown origin) at 5 uM by psychoactive drug screening programme assay
# Method in brief: (§1)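 Radioligand binding screen run by PDSP. Displacement of ligand binding was measured with test compound at 5 µM, n=4 per target.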
# [2] = target: D(1B) dopamine receptor (Homo sapiens) (UniProt P21918); test: Inhibition of dopamine D5 receptor (unknown origin) at 5 uM by psychoactive drug screening programme assay; method in brief: as §1
# [3] = target: Muscarinic acetylcholine receptor M4 (Homo sapiens) (UniProt P08173); test: Inhibition of M4 receptor (unknown origin) at 5 uM by psychoactive drug screening programme assay; method in brief: as §1
# [4] = target: Histamine H1 receptor (Homo sapiens) (UniProt P35367); test: Inhibition of H1 histamine receptor (unknown origin) at 5 uM by psychoactive drug screening programme assay; method in brief: as §1
# [5] = target: Ionotropic glutamate receptor NMDA 1/2D (Rattus norvegicus, UniProt P35439+Q62645); test: Activity at rat recombinant GluN1/GluN2D receptor assessed as potentiation of glycine/glutamate-induced activation by two-electrode voltage clamp technique; type: protein-complex assay
# [6] = target: Glutamate NMDA receptor; Grin1/Grin2b (Rattus norvegicus) (UniProt P35439+Q00960); test: Activity at rat recombinant GluN1/GluN2B receptor expressed in Xenopus oocytes assessed as effect of glycine/glutamate-induced response at 3 uM by two-electrode voltage clamp technique relative to control; type: cell-based; conditions: Oocyte
# Method in brief: (§2)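 Two-electrode voltage clamp of Xenopus oocytes injected with 1–5 ng cRNA and kept in Barth's solution at 15°C for 2–5 days. Oocytes were perfused with 90 mM NaCl, 1.0 KCl, 0.5 BaCl2, 0.005 EDTA, 10 HEPES, pH 7.4, 23°C, and held at -40 mV. Compound was co-applied at 3 µM with agonist from 20 mM DMSO stocks, final DMSO 0.05–0.5%.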
# [7] = target: 5-hydroxytryptamine receptor 3A (Rattus norvegicus) (UniProt P35563); test: Activity at rat recombinant serotonin 5-HT3A receptor expressed in Xenopus oocytes assessed as effect on serotonin-induced activation at 3 uM by two-electrode voltage clamp technique relative to control; type: cell-based; conditions: Oocyte; method in brief: as §2
# Sequence of 5-hydroxytryptamine receptor 3A (Rattus norvegicus) (P35563 whole entry): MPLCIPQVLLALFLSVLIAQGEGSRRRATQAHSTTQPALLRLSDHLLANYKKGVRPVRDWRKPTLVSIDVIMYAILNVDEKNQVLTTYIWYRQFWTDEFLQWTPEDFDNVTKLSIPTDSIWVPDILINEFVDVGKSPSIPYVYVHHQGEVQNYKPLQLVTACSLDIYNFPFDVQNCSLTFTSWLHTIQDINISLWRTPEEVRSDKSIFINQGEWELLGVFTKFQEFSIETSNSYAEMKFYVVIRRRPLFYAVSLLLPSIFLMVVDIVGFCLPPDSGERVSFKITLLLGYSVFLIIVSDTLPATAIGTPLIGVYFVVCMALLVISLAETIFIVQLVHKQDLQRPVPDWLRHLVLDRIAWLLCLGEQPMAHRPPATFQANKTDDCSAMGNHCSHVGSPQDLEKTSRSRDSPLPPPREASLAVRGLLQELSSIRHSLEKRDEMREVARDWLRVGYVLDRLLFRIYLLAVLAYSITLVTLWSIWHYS
# [8] = target: 5-hydroxytryptamine receptor 2C (Homo sapiens) (UniProt P28335); test: Inhibition of serotonin 5-HT2C receptor (unknown origin) at 5 uM by psychoactive drug screening programme assay; method in brief: as §1
# Sequence of 5-hydroxytryptamine receptor 2C (Homo sapiens) (P28335 whole entry): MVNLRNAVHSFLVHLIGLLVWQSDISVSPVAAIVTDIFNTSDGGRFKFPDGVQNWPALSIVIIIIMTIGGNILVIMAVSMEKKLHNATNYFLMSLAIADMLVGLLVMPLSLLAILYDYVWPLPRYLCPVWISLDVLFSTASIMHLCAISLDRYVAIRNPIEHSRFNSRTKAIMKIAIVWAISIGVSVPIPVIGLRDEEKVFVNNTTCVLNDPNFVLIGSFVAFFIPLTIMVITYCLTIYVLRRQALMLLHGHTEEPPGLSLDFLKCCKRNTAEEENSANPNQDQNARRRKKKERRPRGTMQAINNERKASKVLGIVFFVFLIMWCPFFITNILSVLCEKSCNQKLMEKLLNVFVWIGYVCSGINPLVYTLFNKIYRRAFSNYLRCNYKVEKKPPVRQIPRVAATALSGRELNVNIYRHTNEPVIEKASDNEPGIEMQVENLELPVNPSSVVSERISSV
# [9] = target: Glutamate NMDA receptor; Grin1/Grin2c (Rattus norvegicus) (UniProt P35439+Q00961); test: Activity at rat recombinant GluN1/GluN2C receptor expressed in Xenopus oocytes assessesed as effect of glycine/glutamate-induced response at 3 uM by two-electrode voltage clamp technique relative to control; type: cell-based; conditions: Oocyte; method in brief: as §2
# [10] = target: Glutamate receptor 2 (Rattus norvegicus) (UniProt P19491); test: Activity at rat recombinant GluA2 receptor expressed in Xenopus oocytes assessed as effect on glutamate-induced response at 3 uM by two-electrode voltage clamp technique relative to control; type: cell-based; conditions: Oocyte; method in brief: as §2
# [11] = target: Muscarinic acetylcholine receptor M2 (Homo sapiens) (UniProt P08172); test: Inhibition of M2 receptor (unknown origin) at 5 uM by psychoactive drug screening programme assay; method in brief: as §1
# Sequence of Muscarinic acetylcholine receptor M2 (Homo sapiens) (P08172 whole entry): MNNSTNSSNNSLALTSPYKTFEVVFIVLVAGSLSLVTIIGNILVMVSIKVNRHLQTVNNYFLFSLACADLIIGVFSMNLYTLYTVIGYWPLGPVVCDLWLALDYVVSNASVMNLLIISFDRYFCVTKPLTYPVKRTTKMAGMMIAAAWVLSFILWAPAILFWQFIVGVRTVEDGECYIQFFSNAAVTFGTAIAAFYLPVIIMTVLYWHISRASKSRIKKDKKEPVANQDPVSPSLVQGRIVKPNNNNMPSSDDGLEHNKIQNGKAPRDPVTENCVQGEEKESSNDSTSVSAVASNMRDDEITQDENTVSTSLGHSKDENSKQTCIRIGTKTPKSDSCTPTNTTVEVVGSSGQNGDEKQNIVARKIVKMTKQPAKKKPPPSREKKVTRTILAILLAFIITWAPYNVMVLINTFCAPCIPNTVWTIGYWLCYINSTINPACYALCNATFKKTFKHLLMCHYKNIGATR
# [12] = target: Kappa-type opioid receptor (Homo sapiens, UniProt P41145); test: Inhibition of kappa opioid receptor (unknown origin) by psychoactive drug screening programme assay
# [13] = target: Alpha-2B adrenergic receptor (Homo sapiens) (UniProt P18089); test: Inhibition of adrenergic alpha2B receptor (unknown origin) at 5 uM by psychoactive drug screening programme assay; method in brief: as §1
# [14] = target: 5-hydroxytryptamine receptor 7 (Homo sapiens) (UniProt P34969); test: Inhibition of serotonin 5-HT7 receptor (unknown origin) at 5 uM by psychoactive drug screening programme assay
# Sequence of 5-hydroxytryptamine receptor 7 (Homo sapiens) (P34969 whole entry): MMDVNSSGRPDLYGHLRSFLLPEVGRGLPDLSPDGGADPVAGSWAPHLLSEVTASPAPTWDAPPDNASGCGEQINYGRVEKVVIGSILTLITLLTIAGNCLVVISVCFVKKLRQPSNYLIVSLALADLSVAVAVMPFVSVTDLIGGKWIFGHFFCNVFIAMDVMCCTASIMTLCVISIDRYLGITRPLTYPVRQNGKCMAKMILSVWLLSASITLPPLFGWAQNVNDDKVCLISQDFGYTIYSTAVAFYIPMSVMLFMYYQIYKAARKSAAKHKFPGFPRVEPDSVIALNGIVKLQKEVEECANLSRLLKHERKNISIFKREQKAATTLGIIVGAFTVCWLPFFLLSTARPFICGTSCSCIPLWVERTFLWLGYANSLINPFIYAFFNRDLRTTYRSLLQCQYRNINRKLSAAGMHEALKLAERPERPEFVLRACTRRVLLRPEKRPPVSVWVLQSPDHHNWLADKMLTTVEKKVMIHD
# [15] = target: Alpha-1D adrenergic receptor (Homo sapiens) (UniProt P25100); test: Inhibition of adrenergic alpha1D receptor (unknown origin) at 5 uM by psychoactive drug screening programme assay; method in brief: as §1
# [16] = target: Alpha-1B adrenergic receptor (Homo sapiens) (UniProt P35368); test: Inhibition of adrenergic alpha1B receptor (unknown origin) at 5 uM by psychoactive drug screening programme assay; method in brief: as §1
# Sequence of Alpha-1B adrenergic receptor (Homo sapiens) (P35368 whole entry): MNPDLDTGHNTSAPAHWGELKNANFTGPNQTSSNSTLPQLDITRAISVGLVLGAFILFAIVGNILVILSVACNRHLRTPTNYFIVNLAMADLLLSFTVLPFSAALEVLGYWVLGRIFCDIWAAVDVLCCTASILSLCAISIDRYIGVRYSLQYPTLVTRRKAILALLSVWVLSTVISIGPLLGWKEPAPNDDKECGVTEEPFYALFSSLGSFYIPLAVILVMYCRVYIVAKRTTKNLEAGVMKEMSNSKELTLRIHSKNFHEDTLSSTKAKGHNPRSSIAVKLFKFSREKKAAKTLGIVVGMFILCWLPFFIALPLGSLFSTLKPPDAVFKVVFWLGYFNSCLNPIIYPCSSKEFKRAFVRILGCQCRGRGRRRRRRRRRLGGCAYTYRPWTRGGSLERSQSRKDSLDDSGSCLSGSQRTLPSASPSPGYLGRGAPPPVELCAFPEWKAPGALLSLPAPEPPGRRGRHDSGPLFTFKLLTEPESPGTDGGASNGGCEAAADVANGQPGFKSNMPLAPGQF
# [17] = target: Sodium-dependent serotonin transporter (Homo sapiens) (UniProt P31645); test: Inhibition of serotonin transporter (unknown origin) at 5 uM by psychoactive drug screening programme assay
# Sequence of Sodium-dependent serotonin transporter (Homo sapiens) (P31645 whole entry, looked up): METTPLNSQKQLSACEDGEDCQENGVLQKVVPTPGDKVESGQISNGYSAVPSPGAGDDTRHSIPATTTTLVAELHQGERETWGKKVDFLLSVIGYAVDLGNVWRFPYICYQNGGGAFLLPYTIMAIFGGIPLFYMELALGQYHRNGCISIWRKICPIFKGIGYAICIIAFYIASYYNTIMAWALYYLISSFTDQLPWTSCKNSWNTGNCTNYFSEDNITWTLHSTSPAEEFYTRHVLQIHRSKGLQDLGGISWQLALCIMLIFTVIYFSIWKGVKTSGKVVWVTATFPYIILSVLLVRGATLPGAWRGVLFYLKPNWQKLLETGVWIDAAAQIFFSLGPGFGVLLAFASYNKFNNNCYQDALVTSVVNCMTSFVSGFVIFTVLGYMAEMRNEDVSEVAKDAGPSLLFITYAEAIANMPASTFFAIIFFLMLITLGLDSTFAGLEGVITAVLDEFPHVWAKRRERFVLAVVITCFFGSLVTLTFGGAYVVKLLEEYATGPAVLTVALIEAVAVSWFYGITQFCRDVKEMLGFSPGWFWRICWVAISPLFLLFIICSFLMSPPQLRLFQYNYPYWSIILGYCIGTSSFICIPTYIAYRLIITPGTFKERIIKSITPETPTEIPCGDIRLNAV
# [18] = target: 5-hydroxytryptamine receptor 5A (Homo sapiens) (UniProt P47898); test: Inhibition of serotonin 5-HT5A receptor (unknown origin) at 5 uM by psychoactive drug screening programme assay
# [19] = target: Histamine H3 receptor (Homo sapiens) (UniProt Q9Y5N1); test: Inhibition of H3 histamine receptor (unknown origin) at 5 uM by psychoactive drug screening programme assay; method in brief: as §1
# Sequence of Histamine H3 receptor (Homo sapiens) (Q9Y5N1 whole entry): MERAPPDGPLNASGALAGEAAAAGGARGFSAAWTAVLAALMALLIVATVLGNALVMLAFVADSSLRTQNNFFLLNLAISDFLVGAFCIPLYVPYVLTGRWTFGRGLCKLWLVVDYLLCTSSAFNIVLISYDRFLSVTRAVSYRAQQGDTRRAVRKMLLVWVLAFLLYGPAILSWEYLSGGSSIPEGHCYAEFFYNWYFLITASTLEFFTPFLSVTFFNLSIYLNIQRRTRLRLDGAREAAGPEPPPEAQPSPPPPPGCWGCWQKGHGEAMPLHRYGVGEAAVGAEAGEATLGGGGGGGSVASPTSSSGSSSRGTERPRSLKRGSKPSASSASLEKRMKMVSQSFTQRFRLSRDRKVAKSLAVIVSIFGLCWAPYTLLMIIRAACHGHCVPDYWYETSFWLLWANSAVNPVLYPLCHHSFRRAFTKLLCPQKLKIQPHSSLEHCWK
# [20] = target: Alpha-2C adrenergic receptor (Homo sapiens) (UniProt P18825); test: Inhibition of adrenergic alpha2C receptor (unknown origin) at 5 uM by psychoactive drug screening programme assay; method in brief: as §1
# Sequence of Alpha-2C adrenergic receptor (Homo sapiens) (P18825 whole entry): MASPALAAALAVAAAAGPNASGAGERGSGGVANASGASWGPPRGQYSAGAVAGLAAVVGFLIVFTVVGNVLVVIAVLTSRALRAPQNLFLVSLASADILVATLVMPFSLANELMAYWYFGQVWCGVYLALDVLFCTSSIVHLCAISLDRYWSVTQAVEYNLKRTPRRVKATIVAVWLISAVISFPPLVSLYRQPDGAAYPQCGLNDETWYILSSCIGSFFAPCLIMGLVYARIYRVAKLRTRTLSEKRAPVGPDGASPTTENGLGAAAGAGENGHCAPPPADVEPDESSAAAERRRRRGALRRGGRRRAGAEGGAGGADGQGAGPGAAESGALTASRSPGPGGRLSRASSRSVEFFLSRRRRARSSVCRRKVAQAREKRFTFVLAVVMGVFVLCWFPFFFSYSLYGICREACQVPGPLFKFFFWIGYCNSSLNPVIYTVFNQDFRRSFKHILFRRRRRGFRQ
# [21] = target: Glutamate receptor ionotropic, kainate 1 (Rattus norvegicus) (UniProt P22756); test: Activity at rat recombinant GluK1 receptor expressed in Xenopus oocytes assessed as effect on glutamate-induced response at 3 uM by two-electrode voltage clamp technique relative to control; type: cell-based; conditions: Oocyte; method in brief: as §2
# [22] = target: D(1A) dopamine receptor (Homo sapiens) (UniProt P21728); test: Inhibition of dopamine D1 receptor (unknown origin) at 5 uM by psychoactive drug screening programme assay; method in brief: as §1
# Sequence of D(1A) dopamine receptor (Homo sapiens) (P21728 whole entry): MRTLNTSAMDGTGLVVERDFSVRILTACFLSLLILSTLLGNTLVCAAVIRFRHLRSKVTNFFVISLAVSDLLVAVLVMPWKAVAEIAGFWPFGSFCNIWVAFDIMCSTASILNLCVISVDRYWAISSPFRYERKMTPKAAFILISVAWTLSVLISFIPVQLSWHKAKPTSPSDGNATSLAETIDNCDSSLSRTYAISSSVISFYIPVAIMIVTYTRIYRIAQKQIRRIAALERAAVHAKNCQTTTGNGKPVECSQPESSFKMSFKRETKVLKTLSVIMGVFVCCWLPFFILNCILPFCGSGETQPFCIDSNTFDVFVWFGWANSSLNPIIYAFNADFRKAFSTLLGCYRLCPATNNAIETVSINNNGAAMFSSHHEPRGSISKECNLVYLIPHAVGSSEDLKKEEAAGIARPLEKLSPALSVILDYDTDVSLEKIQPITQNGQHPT
# [23] = target: Muscarinic acetylcholine receptor M3 (Homo sapiens) (UniProt P20309); test: Inhibition of M3 receptor (unknown origin) at 5 uM by psychoactive drug screening programme assay; method in brief: as §1
# [24] = target: Glutamate NMDA receptor; Grin1/Grin2c (Rattus norvegicus, UniProt P35439+Q00961); test: Activity at rat recombinant GluN1/GluN2C receptor assessed as potentiation of glycine/glutamate-induced activation by two-electrode voltage clamp technique; type: protein-complex assay
# [25] = target: P2X purinoceptor 2 (Rattus norvegicus) (UniProt P49653); test: Activity at rat recombinant purinergic P2X2 receptor expressed in Xenopus oocytes assessed as effect on ATP-induced activation at 3 uM by two-electrode voltage clamp technique relative to control; type: cell-based; conditions: Oocyte; method in brief: as §2
# Sequence of P2X purinoceptor 2 (Rattus norvegicus) (P49653 whole entry): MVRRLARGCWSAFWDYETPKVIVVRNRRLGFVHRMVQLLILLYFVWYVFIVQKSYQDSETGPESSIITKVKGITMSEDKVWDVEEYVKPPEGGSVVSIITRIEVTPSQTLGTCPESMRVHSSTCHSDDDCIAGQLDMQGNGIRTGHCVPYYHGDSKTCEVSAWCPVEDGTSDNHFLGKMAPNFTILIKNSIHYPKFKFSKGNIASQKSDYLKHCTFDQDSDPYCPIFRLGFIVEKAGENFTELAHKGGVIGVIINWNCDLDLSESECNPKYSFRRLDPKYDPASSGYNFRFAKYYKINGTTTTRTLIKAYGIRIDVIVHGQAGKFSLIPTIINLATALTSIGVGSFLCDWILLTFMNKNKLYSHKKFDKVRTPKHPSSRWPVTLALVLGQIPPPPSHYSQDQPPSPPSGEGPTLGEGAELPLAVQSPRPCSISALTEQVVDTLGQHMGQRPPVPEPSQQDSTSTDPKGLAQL
# [26] = target: Glycine receptor subunit alpha-1 (Rattus norvegicus) (UniProt P07727); test: Activity at rat recombinant glycine alpha1 receptor expressed in Xenopus oocytes assessed as effect on glycine-induced activation at 3 uM by two-electrode voltage clamp technique relative to control; type: cell-based; conditions: Oocyte; method in brief: as §2
# Oocyte = test: Activity at mouse recombinant alpha1beta1gammadelta nAChR expressed in Xenopus oocytes assessed as effect on acetylcholine-induced activation at 3 uM by two-electrode voltage clamp technique relative to control; type: cell-based; method in brief: as §2
# [27] = target: Ionotropic glutamate receptor kainate 2/5 (Rattus norvegicus) (UniProt P42260+Q63273); test: Activity at rat recombinant GluK2/GluK5 receptor expressed in Xenopus oocytes assessed as effect on glutamate-induced response at 3 uM by two-electrode voltage clamp technique relative to control; type: cell-based; conditions: Oocyte; method in brief: as §2
# [28] = target: D(2) dopamine receptor (Homo sapiens) (UniProt P14416); test: Inhibition of dopamine D2 receptor (unknown origin) at 5 uM by psychoactive drug screening programme assay; method in brief: as §1
# [29] = target: Glutamate receptor 3 (Rattus norvegicus) (UniProt P19492); test: Activity at rat recombinant GluA3 receptor expressed in Xenopus oocytes assessed as effect on glutamate-induced response at 3 uM by two-electrode voltage clamp technique relative to control; type: cell-based; conditions: Oocyte; method in brief: as §2
smiles,measurement,setting,value
COc1ccc(OCC2c3ccc(OCc4ccccc4)cc3CCN2C(=O)c2cccc(Br)c2)cc1 (stereo not given),inhibition,[1],< 50%
same,inhibition,[2],< 50%
same,inhibition,[3],< 50%
same,inhibition,[4],< 50%
same,EC50,[5],300 nM
same,Activity,[6],102%
same,Activity,[7],93%
same,inhibition,[8],< 50%
same,Activity,[9],247%
same,Activity,[10],97%
same,inhibition,[11],< 50%
same,Ki,[12],> 5000 nM
same,inhibition,[13],< 50%
same,inhibition,[14],< 50%
same,inhibition,[15],< 50%
same,inhibition,[16],< 50%
same,inhibition,[17],< 50%
same,inhibition,[18],< 50%
same,inhibition,[19],< 50%
same,inhibition,[20],< 50%
same,Activity,[21],101%
same,inhibition,[22],< 50%
same,inhibition,[23],< 50%
same,EC50,[24],300 nM
same,Activity,[25],94%
same,Activity,[26],91%
same,Activity,Oocyte,105%
same,Activity,[27],103%
same,inhibition,[28],< 50%
same,Activity,[29],99%

# — ChEMBL document CHEMBL2396604, “Synthesis and structure activity relationship of tetrahydroisoquinoline-based potentiators of GluN2C and GluN2D containing N-methyl-D-aspartate receptors” (J Med Chem, 2013)
